Test results taken from ChEMBL document CHEMBL2321697, “The effect of absolute configuration on activity, subtype selectivity (M3/M2) of 3α-acyloxy-6β-acetoxyltropane derivatives as muscarinic M3 receptor antagonists” (Bioorg Med Chem, 2013).

How the values were obtained:
[1] = molecular target: Muscarinic receptor M2 and M3 (Rattus norvegicus) (UniProt P08483+P10980); test: Selectivity ratio of Ki for muscarinic M2 receptor in Sprague-Dawley rat left atria to Ki for muscarinic M3 receptor in Sprague-Dawley rat submandibulary gland
[2] = molecular target: T1, Muscarinic acetylcholine receptor M2 (Rattus norvegicus, UniProt P10980); test: Displacement of [3H]NMS from muscarinic M2 receptor in Sprague-Dawley rat left atria after 60 mins
T1 sequence (P10980 whole entry): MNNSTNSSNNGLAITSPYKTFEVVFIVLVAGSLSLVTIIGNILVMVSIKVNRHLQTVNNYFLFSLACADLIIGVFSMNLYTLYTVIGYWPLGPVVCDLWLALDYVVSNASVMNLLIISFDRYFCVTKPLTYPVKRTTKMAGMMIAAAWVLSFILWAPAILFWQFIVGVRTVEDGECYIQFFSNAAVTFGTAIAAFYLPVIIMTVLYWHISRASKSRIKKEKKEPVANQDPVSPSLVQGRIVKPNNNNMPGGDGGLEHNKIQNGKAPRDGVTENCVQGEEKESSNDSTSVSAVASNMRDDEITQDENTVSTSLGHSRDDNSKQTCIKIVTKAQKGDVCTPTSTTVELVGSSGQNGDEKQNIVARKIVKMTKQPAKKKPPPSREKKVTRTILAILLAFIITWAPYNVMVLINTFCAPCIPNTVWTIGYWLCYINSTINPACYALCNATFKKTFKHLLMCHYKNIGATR
Procedure, shortened: (§1)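 Membranes from male SD rat (220–250 g) left atria (M2) or submandibulary glands (M3). Tissue homogenised in ice-cold 0.32 M sucrose/50 mM Tris pH 7.4, then spun at 1000g and 20000g, all steps at 4 °C. Membranes (0.1 mg protein) incubated 60 min at 37 °C with 0.4 nM [3H]NMS plus increasing test concentrations. Filtration read-out. IC50 converted to Ki by Cheng–Prusoff, mean SEM.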

[3] = molecular target: Muscarinic acetylcholine receptor M3 (Rattus norvegicus, UniProt P08483); test: Displacement of [3H]NMS from muscarinic M3 receptor in Sprague-Dawley rat submandibulary gland after 60 mins; procedure, shortened: as §1
[4] = molecular target: Muscarinic acetylcholine receptor M3 (Cavia porcellus, UniProt Q8VH26); test: Antagonist activity at muscarinic M3 receptor in guinea pig ilea assessed as inhibition of carbachol-induced contraction; details: read-out: pA2 (converted)
Procedure, shortened: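 Ileal strips (1.5 cm) in 10 ml baths of Kreb's solution under 1000 mg load, equilibrated 30 min with fluid changed every 15 min. Isotonic recording. Cumulative carbachol curve with roughly 3-fold steps, each added once the prior response was steady. Responses expressed as % of control maximum. Antagonist at three concentrations. pA2 by Schild analysis.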

Muscarinic receptor 2 = molecular target: T2, Muscarinic receptor 2 (Cavia porcellus, UniProt Q8VH27); test: Antagonist activity at muscarinic M2 receptor in guinea pig left atria assessed as inhibition of carbachol-induced […]; details: read-out: pA2 (converted)
T2 sequence (Q8VH27 whole entry): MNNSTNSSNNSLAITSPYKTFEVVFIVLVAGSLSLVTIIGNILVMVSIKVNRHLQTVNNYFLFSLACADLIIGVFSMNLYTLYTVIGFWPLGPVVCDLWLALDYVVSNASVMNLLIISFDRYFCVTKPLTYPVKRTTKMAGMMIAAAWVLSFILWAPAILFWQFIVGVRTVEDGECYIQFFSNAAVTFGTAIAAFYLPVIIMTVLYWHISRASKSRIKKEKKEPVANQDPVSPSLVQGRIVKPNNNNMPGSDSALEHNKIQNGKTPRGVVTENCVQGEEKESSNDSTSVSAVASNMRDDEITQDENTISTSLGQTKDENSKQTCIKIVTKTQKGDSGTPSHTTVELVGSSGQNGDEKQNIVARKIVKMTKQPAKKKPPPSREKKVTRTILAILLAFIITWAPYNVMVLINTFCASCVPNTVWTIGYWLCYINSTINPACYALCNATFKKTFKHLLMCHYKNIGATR
Procedure, shortened: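 Isolated left atria in Kreb's solution under 500 mg tension, stabilised 45 min, then electrically paced (2 Hz, 6 ms, 10 V square-wave submaximal pulses). Inotropic response recorded isometrically. Cumulative carbachol curves expressed as % of contraction before agonist. Antagonist tested at two or three concentrations. pA2 obtained by Schild analysis.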

Muscarinic acetylcholine receptor M3 (Rattus norvegicus, UniProt P08483), sequence (P08483 whole entry): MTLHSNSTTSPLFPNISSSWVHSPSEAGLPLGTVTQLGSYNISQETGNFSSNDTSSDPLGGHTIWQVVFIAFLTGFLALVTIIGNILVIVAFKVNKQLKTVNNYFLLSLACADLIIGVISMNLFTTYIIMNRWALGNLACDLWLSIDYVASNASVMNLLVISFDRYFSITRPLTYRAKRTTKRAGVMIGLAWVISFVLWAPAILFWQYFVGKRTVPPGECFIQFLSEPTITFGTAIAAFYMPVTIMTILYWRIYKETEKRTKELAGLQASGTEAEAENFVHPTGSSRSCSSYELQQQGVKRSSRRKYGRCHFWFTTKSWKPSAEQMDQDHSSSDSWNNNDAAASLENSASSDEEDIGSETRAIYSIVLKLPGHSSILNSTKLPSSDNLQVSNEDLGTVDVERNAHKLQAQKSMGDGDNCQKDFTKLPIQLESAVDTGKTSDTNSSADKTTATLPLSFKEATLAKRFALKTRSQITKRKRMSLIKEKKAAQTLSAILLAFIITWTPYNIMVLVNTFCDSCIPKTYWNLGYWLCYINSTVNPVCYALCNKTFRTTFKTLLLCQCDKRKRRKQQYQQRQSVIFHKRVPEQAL
Muscarinic receptor M2 and M3 (Rattus norvegicus), sequence (P08483 whole entry, looked up, one chain of several): as the sequence (P08483 whole entry) above
Muscarinic acetylcholine receptor M3 (Cavia porcellus, UniProt Q8VH26), sequence (Q8VH26 whole entry): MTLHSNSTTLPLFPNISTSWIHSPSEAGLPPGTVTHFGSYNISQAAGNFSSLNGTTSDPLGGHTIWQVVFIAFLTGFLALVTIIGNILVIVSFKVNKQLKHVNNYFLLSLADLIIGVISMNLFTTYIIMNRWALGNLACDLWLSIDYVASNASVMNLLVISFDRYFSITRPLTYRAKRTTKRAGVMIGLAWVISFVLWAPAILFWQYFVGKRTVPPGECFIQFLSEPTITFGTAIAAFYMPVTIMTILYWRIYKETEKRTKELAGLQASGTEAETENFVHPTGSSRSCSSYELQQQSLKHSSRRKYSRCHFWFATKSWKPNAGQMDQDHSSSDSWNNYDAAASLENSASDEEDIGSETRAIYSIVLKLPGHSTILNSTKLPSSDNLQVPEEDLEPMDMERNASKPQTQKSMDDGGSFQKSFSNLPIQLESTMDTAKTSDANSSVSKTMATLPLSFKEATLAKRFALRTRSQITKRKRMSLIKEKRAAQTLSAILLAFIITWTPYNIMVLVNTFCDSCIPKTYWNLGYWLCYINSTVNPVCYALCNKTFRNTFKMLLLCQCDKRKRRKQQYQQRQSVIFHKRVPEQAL

Structure (SMILES): CC(=O)O[C@@H]1C[C@@H]2C[C@H](OC(=O)c3ccccc3[N+](=O)[O-])C[C@@H]1N2C
- Ratio Ki [1]: 1.3
- Ki [2]: 84 µM
- Ki [3]: 66 µM

Structure (SMILES): CC(=O)O[C@H]1C[C@@H]2C[C@@H](OC(=O)c3ccccc3[N+](=O)[O-])C[C@@H]1N2C
- Ratio Ki [1]: 2.6
- Ki [2]: 9.8 µM
- Ki [3]: 3.7 µM
- Kb [4]: 0.389 µM
- Kb (Muscarinic receptor 2): 0.851 µM

Structure (SMILES): CC(=O)O[C@H]1C[C@@H]2C[C@@H](OC(=O)Cc3ccccc3)C[C@@H]1N2C
- Ratio Ki [1]: 13
- Ki [2]: 12 µM
- Ki [3]: 0.92 µM
- Kb [4]: 0.123 µM
- Kb (Muscarinic receptor 2): 1.1 µM

Structure (SMILES): CC(=O)O[C@H]1C[C@@H]2C[C@@H](OC(=O)c3ccccc3)C[C@@H]1N2C
- Ratio Ki [1]: 4
- Ki [2]: 10.7 µM
- Ki [3]: 2.7 µM
- Kb [4]: 0.309 µM
- Kb (Muscarinic receptor 2): 1.32 µM

Structure (SMILES): CC(=O)O[C@@H]1C[C@@H]2C[C@H](OC(=O)c3ccccc3Cl)C[C@@H]1N2C
- Ratio Ki [1]: 1.1
- Ki [2]: 95 µM
- Ki [3]: 83 µM

Structure (SMILES): CC(=O)O[C@@H]1C[C@@H]2C[C@H](OC(=O)c3ccccc3)C[C@@H]1N2C
- Ratio Ki [1]: 1.1
- Ki [2]: 77 µM
- Ki [3]: 71 µM

Structure (SMILES): CC(=O)O[C@@H]1C[C@@H]2C[C@H](OC(=O)Cc3ccccc3)C[C@@H]1N2C
- Ratio Ki [1]: 0.9
- Ki [2]: 86 µM
- Ki [3]: 95 µM

Structure (SMILES): CC(=O)O[C@H]1C[C@@H]2C[C@@H](OC(=O)c3ccccc3Cl)C[C@@H]1N2C
- Ratio Ki [1]: 6.3
- Ki [2]: 8.8 µM
- Ki [3]: 1.4 µM
- Kb [4]: 0.275 µM
- Kb (Muscarinic receptor 2): 0.631 µM
